Screening data (PubChem)
RanGTP-Impb inh = inhibitors of RanGTP-importin-beta interaction, primary screen, biochemical, FRET, CFP-Ran, YFP-importin-beta, homogeneous | AID 2216, 2009 | Ran GTPase (GTP-bound) - importin-beta complex | inhibition, % (concentration not given with the values) | 300,000 compounds, 1.1% hits | cell-free CFP-Ran/YFP-importin-beta FRET ratio;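 active means more than half of the replicate wells show a fall in the fluorescence ratio signal beyond about 16%, limit read from the data, passing the limit was not always enough; inconclusive means exactly half of the replicate wells pass the set limit; inactive means fewer than half of replicates pass the limit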
CaV13 ICDI inh = Primary screen for inhibitors of IQ motif and Ca2+-dependent inactivation inhibitor domain binding in CACNA1D, Förster resonance energy transfer in living cells, … | 340,000 compounds, 0.098% hits | inhibition, % at 12.3 µM | HEK cells, CFP/YFP FRET ICDI-IQ, plate reader, 10 min; percent FRET-ratio fall versus neutral wells | AID 743397;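 active means mean replicate inhibition of at least 30% and at least 1% of replicates passing that level; inconclusive means only one of the two criteria is met; inactive means neither criterion is met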
Runt-SMMHC FRET = inhibitors of RUNX1 Runt–CBFb-SMMHC binding, primary screen, biochemical, FRET, Cerulean-Runt, Venus-CBFb-SMMHC, uHTS; Runt-related transcription factor 1 (Homo sapiens) + Core-binding factor subunit beta …; Cerulean-Runt/Venus-CBFb-SMMHC FRET ratio 530/480, 1 h; inhibition, % at 20 µM; 220,000 compounds, 0.74% hits; AID 1434, 2008;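 active means mean inhibition across duplicate retests at 20 µM reaching about 50%, limit read from the data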;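 further: inhibitors lower the FRET ratio by blocking Runt binding to CBFb-SMMHC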
Runt-CBFb FRET = inhibitors of RUNX1 Runt–CBFb binding, primary screen, biochemical, FRET, Cerulean-Runt, Venus-CBFb, uHTS; Runt-related transcription factor 1 (Homo sapiens) + Core-binding factor subunit beta …; Cerulean-Runt/Venus-CBFb FRET ratio 530/480, 1 h; inhibition, % at 20 µM; 220,000 compounds, 0.46% hits;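 active means inhibition over about 50% at 20 µM in the single-dose screen, limit read from the data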
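test system = Cerulean-tagged RUNX1 Runt domain (FRET donor) fusion protein | reagent = Venus-CBFb binding partner, 100 nM | incubation = protein complex preformed 1 h, compound exposure 1 h, room temperature, dark | detection = FRET fluorescence | read-out basis = loss of energy transfer signal | controls = 5 µM unlabeled CBFb as full-inhibition high control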
Hck-Nef inh = inhibitors of Nef-activated human Hck kinase, primary screen, biochemical, Z-Lyte FRET, 384-well, Hck-YEEI. Tyrosine-protein kinase HCK (Homo sapiens), P08631. Recombinant Hck-YEEI plus Nef, Z-Lyte FRET kinase assay. inhibition, % at 20 µM. 220,000 compounds, 0.68% hits. AID 463187, 2010;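 active means Hck-Nef kinase inhibition above about 50%, limit read from the data; inactive means inhibition below that limit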
Target sequence (P08631 whole entry, looked up): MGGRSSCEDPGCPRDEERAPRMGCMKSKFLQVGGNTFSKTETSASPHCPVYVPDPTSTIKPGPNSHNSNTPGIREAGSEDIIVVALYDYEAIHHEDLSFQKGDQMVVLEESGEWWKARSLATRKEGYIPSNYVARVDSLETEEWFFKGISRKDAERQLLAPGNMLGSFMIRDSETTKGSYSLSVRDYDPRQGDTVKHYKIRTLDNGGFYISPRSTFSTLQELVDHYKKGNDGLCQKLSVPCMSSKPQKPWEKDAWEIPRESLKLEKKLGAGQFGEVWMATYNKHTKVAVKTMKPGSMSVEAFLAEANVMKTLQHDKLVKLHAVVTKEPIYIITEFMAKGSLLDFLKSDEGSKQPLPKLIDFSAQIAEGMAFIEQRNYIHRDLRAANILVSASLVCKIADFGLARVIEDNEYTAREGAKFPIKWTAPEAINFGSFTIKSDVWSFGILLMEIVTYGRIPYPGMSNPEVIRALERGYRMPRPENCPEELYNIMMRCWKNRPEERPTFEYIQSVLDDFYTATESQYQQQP
YIC FRET counter = YIC intramolecular FRET probe signal interference, dose response, counter-screen for RanGTP-importin-beta inhibitor project, biochemical, fluorescence FRET | shares compounds with RanGTP-Impb inh | Purified YIC probe, intramolecular FRET ratio YFP/CFP | IC50, µM | 1,000 compounds, 40% hits;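 active means fitted half-maximal inhibitory concentration no more than tenfold above the top dose tested; inconclusive means flat fit with 30 to 70% activity, or poor fit; inactive means half-maximal concentration beyond tenfold above the top dose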
Numbers stand for hits. Only some compounds are listed: those with a hit (about 1.5% of all), similar ones and a draw of the others.

Screening O=C(O)/C=C/C(=O)Nc1ccc2c(c1)NC(=O)CO2 returned RanGTP-Impb inh 33.9, CaV13 ICDI inh inactive, Runt-SMMHC FRET inactive, Runt-CBFb FRET inactive, Hck-Nef inh inactive and YIC FRET counter inactive.
`COc1cc(CN(C)CC2CCCN(CCc3ccccc3F)C2)cc(Cl)c1OC` (centres undefined) gave RanGTP-Impb inh inactive and CaV13 ICDI inh inactive.
`COc1cc2c(cc1OC)CN(Cc1ccccc1)CC2` gave RanGTP-Impb inh 18, CaV13 ICDI inh inactive and YIC FRET counter inactive.
`COc1ccc(CCN2CC(C(=O)NCc3ccc(F)cc3)CC2=O)cc1OC` (centres undefined) gave RanGTP-Impb inh inactive, CaV13 ICDI inh inactive, Runt-SMMHC FRET inactive, Runt-CBFb FRET inactive and Hck-Nef inh inactive.
CC1(C)CC(=O)C/C(=N\NC(=O)Cc2ccccc2)C1 was read as RanGTP-Impb inh 26.4, CaV13 ICDI inh inactive, Runt-SMMHC FRET inactive, Runt-CBFb FRET inactive, Hck-Nef inh inactive and YIC FRET counter inactive.
Screening NNc1nc2sc3c(c2c(=O)n1C1CCCCC1)CCN(Cc1ccccc1)C3 returned RanGTP-Impb inh 28, CaV13 ICDI inh inactive, Runt-SMMHC FRET 54, Runt-CBFb FRET 74, Hck-Nef inh inactive and YIC FRET counter 0.92.
COc1ccccc1N=C(C)C1=C(O)CC(c2ccccc2)CC1=O (centres undefined) was read as RanGTP-Impb inh 20.0, CaV13 ICDI inh inactive, Runt-SMMHC FRET inactive, Runt-CBFb FRET inactive, Hck-Nef inh inactive and YIC FRET counter inactive.
`CC(=O)N1Cc2cc(C(=O)NCC(F)(F)F)nc(-c3cccc(-c4cc5ccccc5o4)c3)c2[C@@H]1CCO` gave CaV13 ICDI inh inactive.
For COc1cc2c(cc1OC)CN(Cc1cc(=O)oc3cc(C)c(Cl)cc13)CC2 the results were RanGTP-Impb inh 23, CaV13 ICDI inh inactive, Runt-SMMHC FRET inactive, Runt-CBFb FRET inactive, Hck-Nef inh inactive and YIC FRET counter inactive.
For CC1CCCN(c2nc3ccccc3nc2C(C#N)C(=O)OC2CCCCC2)C1 (centres undefined) the results were Runt-SMMHC FRET inactive, Runt-CBFb FRET inactive and Hck-Nef inh inactive.
Screening N#C/C(=C/c1ccc(N2CCOCC2)o1)C(=O)Nc1ccccc1 returned RanGTP-Impb inh 31, CaV13 ICDI inh inactive, Runt-SMMHC FRET inactive, Runt-CBFb FRET inactive, Hck-Nef inh inactive and YIC FRET counter 15.
CCOC(=O)c1c(N)sc2c1CCCC2 was read as RanGTP-Impb inh inactive, Runt-SMMHC FRET inactive, Runt-CBFb FRET inactive and Hck-Nef inh inactive.
For O=C(NCc1ccc2c(c1)OCO2)c1cnc2ccccn2c1=O the results were RanGTP-Impb inh inactive, CaV13 ICDI inh inactive, Runt-SMMHC FRET inactive, Runt-CBFb FRET inactive and Hck-Nef inh inactive.
`CC1(C)CCC[C@]2(C)[C@H]3CC(=O)O[C@]3(C)CC[C@@H]12` gave RanGTP-Impb inh 21, CaV13 ICDI inh inactive and YIC FRET counter inactive.
For CCOC(=O)/C(C#N)=C\c1ccc(N2CCN(C)CC2)cc1 the results were RanGTP-Impb inh 21.4, CaV13 ICDI inh inactive, Runt-SMMHC FRET inactive, Runt-CBFb FRET inactive, Hck-Nef inh inactive and YIC FRET counter 15.7.
Cc1cc2ccccc2c(=O)[nH]1 was read as RanGTP-Impb inh inactive, Runt-SMMHC FRET inactive, Runt-CBFb FRET inactive and Hck-Nef inh inactive.
CC1Cc2cc(S(=O)(=O)NCc3ccccc3)ccc2N1C(=O)C1CC1 (centres undefined) was read as RanGTP-Impb inh 18, CaV13 ICDI inh inactive and YIC FRET counter inactive.
Screening Cc1ccc(-c2nnn(CC(=O)N(c3ccccc3)C(C(=O)NCC3CCCO3)c3ccc(Cl)cc3)n2)cc1 (centres undefined) returned RanGTP-Impb inh 21, CaV13 ICDI inh inactive, Runt-SMMHC FRET inactive, Runt-CBFb FRET inactive, Hck-Nef inh inactive and YIC FRET counter inactive.
For N#Cc1ccc(/C=C(\C(=O)C(=O)O)c2ccc3ccccc3n2)cc1 the results were RanGTP-Impb inh 20.4, CaV13 ICDI inh inactive, Runt-SMMHC FRET 63.8, Runt-CBFb FRET inactive, Hck-Nef inh inactive and YIC FRET counter 12.4.
For COC(=O)CCC(=O)OC1(C)C(=O)C=C2C=C(C3CC3)N(Cc3ccc(OC)cc3)C=C2C1=O (centres undefined) the results were RanGTP-Impb inh 20, CaV13 ICDI inh inactive, Runt-SMMHC FRET inactive, Runt-CBFb FRET inactive, Hck-Nef inh inactive and YIC FRET counter 20.
For CCn1cc(CCC(=O)NC2CCCC2)c2ccccc21 the results were RanGTP-Impb inh inactive and CaV13 ICDI inh inactive.
For CCN1CCN(Cc2ccc(NC(=O)c3ccc(C)c(/C=C/c4cnc(Nc5cc(N6CCNCC6)nc(C)n5)cn4)c3)cc2C(F)(F)F)CC1 the results were RanGTP-Impb inh 31 and YIC FRET counter 17.
O=C(Nc1ccc(S(=O)(=O)Nc2cnc3ccccc3n2)cc1)c1ccccc1Br was read as RanGTP-Impb inh inactive and CaV13 ICDI inh inactive.
Screening COc1cc2c(cc1OC)CN(Cc1cc(=O)oc3c(C)c(C)ccc13)CC2 returned RanGTP-Impb inh 20, CaV13 ICDI inh inactive, Runt-SMMHC FRET inactive, Runt-CBFb FRET inactive, Hck-Nef inh inactive and YIC FRET counter inactive.
CCOC(=O)C/C(=N\Nc1ncnc2ccccc12)c1ccccc1 was read as RanGTP-Impb inh 23, CaV13 ICDI inh inactive and YIC FRET counter inactive.
NC(=O)c1ccc(NC(=O)Cc2ccc(S(=O)(=O)N3CCCCC3)cc2)cc1 was read as CaV13 ICDI inh inactive.
For CCN1/C(=C2\SC(=S)N(Cc3ccccc3)C2=O)Sc2ccccc21 the results were RanGTP-Impb inh 24, CaV13 ICDI inh inactive, Runt-SMMHC FRET inactive, Runt-CBFb FRET inactive, Hck-Nef inh inactive and YIC FRET counter inactive.
Screening CCN(CC)S(=O)(=O)c1ccc(OC)c(NC(=O)C2CC(=O)N(c3ccc(C)cc3)C2)c1 (centres undefined) returned RanGTP-Impb inh 29.1, CaV13 ICDI inh inactive, Runt-SMMHC FRET inactive, Runt-CBFb FRET inactive, Hck-Nef inh inactive and YIC FRET counter inactive.
C[C@@H]1CN([C@H](C)CO)C(=O)Cc2cc(NC(=O)Nc3ccc4c(c3)OCO4)ccc2O[C@@H]1CN(C)CC1CC1 was read as YIC FRET counter inactive.
COc1ccc(OC)c(CCNC(=O)CCCc2nnc3n(C)c(=O)c4sccc4n23)c1 was read as RanGTP-Impb inh inactive and CaV13 ICDI inh inactive.
`Cc1cccc(C(=O)Nc2sc(C)c(-c3ccccc3)c2C#N)c1` gave RanGTP-Impb inh 39, Runt-SMMHC FRET inactive, Runt-CBFb FRET inactive, Hck-Nef inh inactive and YIC FRET counter inactive.
CC1CCN(c2nc3ccccc3nc2C(C#N)C(=O)OC2CCCCC2)CC1 (centres undefined) was read as RanGTP-Impb inh 19.7, Runt-SMMHC FRET inactive, Runt-CBFb FRET inactive, Hck-Nef inh inactive and YIC FRET counter 14.5.
